Source: PubChem BioAssay (several laboratories)
M1 antagonist = blocks the rat M1 muscarinic receptor response to acetylcholine; P08482; CHO-M1 cells, Fluo-4 calcium, ACh EC80 antagonist mode; hits give low values; B-score at 10 µM; 64,000 tested, 3.4% active; AID 628;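 active means calcium fluorescence response, raw or row-and-column corrected B-score, differing from the plate sample mean either way at a set confidence level, mostly lower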
M1 ag = agonists of M1 muscarinic receptor. CHO-M1 cells, Fluo-4 calcium fluorescence, agonist mode; hits give high values. B-score at 10 µM. 64,000 tested, 3% active. AID 626;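 active means fluorescence rise, raw or as B-score row- and column-corrected plate score, outside the 99.7% band of its plate's samples, either direction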
D1 mod = allosterically modulates the human D1 dopamine receptor | P21728 | HEK293 D1, CRE-luciferase, dopamine EC30 potentiation; actives deviate in either direction | B-score at 10 µM | 58,000 tested, 5.9% active | AID 641;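 active means luminescence count or its row- and column-corrected plate score outside the 99.7% band of the plate's sample wells, on either side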
Target sequence (P21728 whole entry, looked up): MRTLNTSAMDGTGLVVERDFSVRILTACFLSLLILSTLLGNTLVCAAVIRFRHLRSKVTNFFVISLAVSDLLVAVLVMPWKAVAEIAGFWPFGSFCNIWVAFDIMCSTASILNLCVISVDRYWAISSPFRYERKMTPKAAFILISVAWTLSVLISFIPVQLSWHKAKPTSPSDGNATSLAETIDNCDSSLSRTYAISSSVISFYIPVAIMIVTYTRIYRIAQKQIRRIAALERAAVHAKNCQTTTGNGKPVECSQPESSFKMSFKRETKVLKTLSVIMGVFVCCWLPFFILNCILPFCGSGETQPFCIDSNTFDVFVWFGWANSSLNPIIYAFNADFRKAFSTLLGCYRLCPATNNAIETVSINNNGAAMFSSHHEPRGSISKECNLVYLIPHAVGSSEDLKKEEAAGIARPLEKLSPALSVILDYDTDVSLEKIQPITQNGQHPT
HEK293 NFkB inh = lowers PMA/ionomycin-induced NF-kB signal in HEK293 cells; 62,000 tested, 0.21% active; HEK-293 NF-kB luciferase reporter, luminescence; AID 465; inhibition, % at 3 µM;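 active means inhibition above the mean of all tested compounds plus 3 SD, cut at about 40% in these data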;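 further: 0% = stimulated DMSO wells and 100% = 10 µM reference inhibitor 5653914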
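Signal: luciferase luminescence; Material: HEK-293 cells with stable firefly luciferase reporter driven by four HIV NF-kB elements; Probe or stimulus: PMA with ionomycin; Replication: tested once; Times: 1 h compound pretreatment, then 16 h stimulation at 37 °C, 5% CO2; Benchmarks: DMSO and 10 µM reference inhibitor; Evaluation: per-plate % inhibition versus controls.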
mHtt clearance = compounds clearing mutant huntingtin protein; HeLa Exon1htt(103Q)mCFP, aggregate imaging; zero = plate's median compound well; inhibition, % at 1.5 µM; 47,000 tested, 0.42% active;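 active means inhibition of aggregate fluorescence above about 70%, also judged a hit by eye on the cell image, limit read from the data, passing the limit was not always enough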;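 further: cells exposed to compound for three days before fixation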
Jurkat tox 60K = cytotoxicity toward Jurkat cells; Jurkat E6.1 viability, ATP luminescence, 48 h; inhibition, % at 4 µM; 56,000 tested, 1.2% active; AID 463;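 active means inhibition above the mean inhibition of all tested compounds plus 3 SD, cut at about 28% in these data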
D1 PAM confirm = D1 receptor (human) allosteric modulation, confirmed. shares compounds with D1 mod. HEK293 D1 CRE-luciferase, dopamine EC30 potentiation; hits give high values. luminescence at 10 µM. 2,200 tested, 88% active;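 active means luminescence in either of two replicates above the same-plate mean plus 3 SD of the low-dose dopamine control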
D1 no dopamine = activates D1 CRE-luciferase signal without dopamine present; luminescence at 10 µM; 1,900 tested, 0.8% active; AID 646; HEK293 D1 CRE-luciferase, luminescence, no dopamine; hits give high values; shares compounds with D1 mod; in the data active means luminescence above about 3900
Isoprot counter = isoproterenol response counter-screen activity for D1 modulators; shares compounds with D1 mod; HEK293 D1 CRE-luciferase, isoproterenol EC30 counter-screen; hits give high values; luminescence at 10 µM; 2,200 tested, 63% active;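 active means luminescence in either replicate above plate mean of wells with a partly effective reference agonist dose plus 3 SD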;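 further: isoproterenol raises cAMP through native beta-adrenoceptor Gs so signal bypasses D1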
An asterisk follows results filed as active; · = no result shown. In the library only some 9.5% were active in any assay of this set; here they are far more common.

SMILES	M1 antagonist	M1 ag	D1 mod	HEK293 NFkB inh	mHtt clearance	Jurkat tox 60K	D1 PAM confirm	D1 no dopamine	Isoprot counter
CC(=O)OC1CC(C)N(C(=O)c2ccccc2)c2ccc(C)cc21 (stereo unspecified)	0.97	0.49	11*	22	42	6	11832*	1612	3960*
CCc1ccc2oc(=O)cc(CN3CCOCC3)c2c1	-0.58	0.27	5.9*	1	·	-2	13788*	1736	2892
CCOC(=O)c1sc(NC(=O)c2cc3n(n2)C(C(F)(F)F)CC(c2ccccc2)N3)c(C(=O)OCC)c1C (stereo unspecified)	·	·	·	·	-6	·	·	·	·
c1cncc(-c2nc(N3CCCCCC3)c3ccccc3n2)c1	-0.8	0.025	12*	24	-22	7	14412*	1464	4184*
COc1cccc(-n2c(SCc3c(C)noc3C)nnc2-c2cccc(S(=O)(=O)N(C)C)c2)c1	0.24	0.98	9.1*	4	·	2	12244*	1492	5452*
c1ccc(-c2nnc3ccc(N4CCC5(CC4)OCCO5)nn23)cc1	0.013	-0.64	21*	8	-34	4	16736*	1528	5316*
COc1ccc(-c2ccc(C#N)c(OC(=O)c3c(Cl)cccc3Cl)n2)cc1	·	·	·	·	-6	·	·	·	·
O=C(C1CC1)N1CCN(C(c2ccccc2)c2ccccc2)CC1	·	·	·	·	14	·	·	·	·
Fc1cccc(Cl)c1-c1nnc2ccc(N3CCOCC3)nn12	-0.8	-1.4	16*	6	·	2	10924*	1424	4744*
CN1CCN(c2c(F)cc3c(=O)c(C(=O)O)cn4c3c2SCC4)CC1	0.59	-0.6	-0.063	6	·	9	·	·	·
CCOc1ccc(CCNC(=O)c2cc3sccc3n2C)cc1OCC	0.011	0.58	·	19	·	12	·	·	·
CC1(C)Cc2c(c(-c3ccccc3)[nH]c(=O)c2C#N)CO1	1.6	-1	7.2*	10	·	2	17304*	1772	4284*
O=C(NCc1cccs1)C1CC(=O)N(c2ccc(F)cc2)C1 (stereo unspecified)	0.018	1.3	-0.31	3	-33	-1	·	·	·
COc1ccc(-c2nc(C#N)c(N3CCOCC3)o2)cc1OC	-0.51	-0.57	3.2*	22	·	2	11200*	1596	3116*
CCc1ccc(CNC(=O)c2cc3c(C)nc4ccccc4c3o2)cc1	·	·	·	·	24	·	·	·	·
CNc1nc(C)nc(-c2ccccc2O)n1	-0.27	0.09	9.1*	10	·	-4	23276*	1644	4072*
Cc1[nH]n(-c2ccccc2)c(=O)c1S(=O)(=O)c1ccccc1	0.77	-0.75	4.1*	21	39	·	11060*	1692	3124
CCn1c(SCC(=O)Nc2cc(C)on2)nc2c(c1=O)SC(C)C2 (stereo unspecified)	-0.6	-0.16	6.2*	22	·	-2	6212*	1608	2292
CCN1CCN(C(=O)c2nn(-c3ccc(C)cc3)c(=O)c3c2c2ccccc2n3C)CC1	-1.5	0.77	4.8*	15	·	5	5812	·	2440
COC(=O)[C@H]1CCCN1C(=O)Nc1cccc(Oc2c(F)c(F)c(F)c(F)c2F)c1	0.36	0.54	·	·	·	·	·	·	·
O=C(O)CCCCCCCCCC(=O)c1cccs1	·	·	·	·	-89	·	·	·	·
COc1ccc(N2CCN(S(=O)(=O)c3cccc4cccnc34)CC2)cc1	-0.37	0.54	8.7*	8	·	-3	19744*	1632	5252*
S=C(NC1CCCCC1)c1ccc2c(c1)OCO2	·	·	·	·	-5	·	·	·	·
O=C(COC(=O)c1cn(-c2ccccc2)nc1-c1cccs1)NC1CC1	-1.6	-0.99	·	8	·	0	·	·	·
